Data set [1] is described as follows: Apical-to-basolateral permeability. Conditions: human.
Data set [2] can be described thus: Apical-to-basolateral permeability. As to conditions: human, Caco-2. (In general: Caco-2 monolayers are a common model of the intestinal barrier.)
The next data set has as its system hIECs. In words: qPCR of intestinal marker genes in compound-treated hIECs. Type of data set: cell-based, human. As to conditions: compound-treated hIECs in 2D culture (Fig. 1C). For orientation: Real-time PCR tracks product formation cycle by cycle.
The test system of the next data set is β-catenin. In words: Western blot of β-catenin during hIEC differentiation. It is filed as cell-based, human. As to conditions: differentiation of hIEC progenitors, 2 μM Wnt-C59 (Fig. 1F). In short, it runs like this: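 hIEC progenitors are kept on 1% Matrigel in DMEM/F12 with EGF, R-spondin1 and insulin. They are seeded at 1.34 × 10^5 cells/cm2 on 1% Matrigel-coated Transwell inserts with 10 μM Y-27632 until near confluence. They are then switched to DMEM/F12 with EGF (100 ng/ml), 2 μM Wnt-C59, 1 mM VPA, 2% FBS, 2% B27, 1% N2, 2 mM l-glutamine, 1% NEAA and 15 mM Hepes.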
A general note: Immunoblotting shows a protein as a band on a membrane.

A further data set concerns Notch signaling. Put plainly: Western blot of cleaved NOTCH1 and HES1 during hIEC differentiation. Conditions: single treatment with VPA, 1 mM (Fig. 1F). It is filed as cell-based, human.

The results in this text go back to PMC11210309 (Science Advances, 2021).

The term Papp A→B denotes the apparent permeability from the apical to the basolateral side of a cell layer. Regarding `COCCc1ccc(OCC(O)CNC(C)C)cc1` (centres unmarked) [metoprolol], the apparent permeability from apical to basolateral (Papp A→B) at 2 h in data set [1] was found to be 13.8 ± 0.74 ×10⁻⁶ cm/s; in data set [2] it was 35.5 ± 1 ×10⁻⁶ cm/s.

Take `CC[C@H]1OC(=O)[C@H](C)[C@@H](O[C@H]2C[C@@](C)(OC)[C@@H](O)[C@H](C)O2)[C@H](C)[C@@H](O[C@@H]2O[C@H](C)C[C@H](N(C)C)[C@H]2O)[C@](C)(O)C[C@@H](C)C(=O)[C@H](C)[C@@H](O)[C@]1(C)O` [erythromycin]: the apparent permeability from apical to basolateral (Papp A→B) at 2 h in data set [1] was 4.95 ± 0.14 ×10⁻⁶ cm/s; in data set [2], < 0.3 ×10⁻⁶ cm/s.

`CC(C)NCC(O)COc1cccc2ccccc12` (centres unmarked) [propranolol]: the apical-to-basolateral permeability (Papp A→B) at 2 h in data set [1] came to 13.1 ± 1.25 ×10⁻⁶ cm/s; in data set [2], 29.1 ± 0.97 ×10⁻⁶ cm/s.

Consider “Insulin: acts in the intestinal epithelium via the insulin receptor; component of hIEC medium 1”, for which, in the data set with hIECs, the “Differentiation into absorptive cells (VIL1 and ANPEP expression)” value was “specifically increased”.

Turning to `O=C(O)Cc1ccccc1Nc1c(Cl)cccc1Cl` [diclofenac], the values for the Papp A→B at 2 h in data set [1] and in data set [2] were 12.5 ± 2.65 ×10⁻⁶ cm/s and 36.4 ± 1.13 ×10⁻⁶ cm/s, respectively.

On to `Cc1cc(-c2ccc(CC(=O)Nc3ccc(-c4cccnc4)cc3)cc2)ccn1` [WNT C-59], for which the “Expression of β-catenin” value with β-catenin is reported as “specifically inhibited”.

`CNC(=C[N+](=O)[O-])NCCSCc1ccc(CN(C)C)o1` [ranitidine]: the figures for the apparent permeability from apical to basolateral (Papp A→B) at 2 h in data set [1] and in data set [2] were 11.6 ± 0.92 ×10⁻⁶ cm/s and 1.16 ± 0.09 ×10⁻⁶ cm/s, respectively.

As for `CCCC(CCC)C(=O)O` [VPA, valproic acid], the “Notch signaling (cleaved NOTCH1 and HES1)” value in the data set on Notch signaling is listed as “notable enhancement”.

B1: R-spondin 1: an agonist of Wnt signaling (protein, UniProt Q2MKA7 21-263, looked up)
R-spondin-1: SRGIKGKRQRRISAEGSQACAKGCELCSEVNGCLKCSPKLFILLERNDIRQVGVCLPSCPPGYFDARNPDMNKCIKCKIEHCEACFSHNFCTKCKEGLYLHKGRCYPACPEGSSAANGTMECSSPAQCEMSEWSPWGPCSKKQQLCGFRRGSEERTRRVLHAPVGDHAACSDTKETRRCTVRRVPCPEGQKRRKGGQGRRENANRNLARKESKEAGAGSRRRKGQQQQQQQGTVGPLTSAGPA
For B1, in the data set with hIECs, the “Expression of markers of major intestinal cell types (ISCs, enterocytes, secretory lineage cells)” value is “induced”.
